From ChEMBL document CHEMBL4177554, “Ester-to-amide rearrangement of ethanolamine-derived prodrugs of sobetirome with increased blood-brain barrier penetration” (Bioorg Med Chem, 2017)

What was measured:
[1] = Ratio of drug level in C57Bl/6 mouse brain to serum assessed as sobetirome level at 1.5 umol/kg, ip after 1 hr by LC-MS/MS analysis; format: ADME, organism-based
Method in brief: (§1)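 Single i.p. dose of 1.5 μmol/kg in 50% DMSO/saline to male C57Bl/6 mice (8–10 wk), n = 3. Agents were given as amide-rearranged isomers where rearrangement occurs. Whole brain and blood were taken at 1 h. Sobetirome was measured by LC-MS/MS with d6-sobetirome internal standard, and the brain/serum ratio was calculated. Values are mean with SEM.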

[2] = Prodrug activation in C57Bl/6 mouse brain assessed as sobetirome level at 1.5 umol/kg, ip after 1 hr by LC-MS/MS analysis; format: organism-based; settings: in vivo; method in brief: as §1
[3] = Elimination half life in C57Bl/6 mouse at 3.05 umol/kg, iv by LC-MS/MS analysis; format: ADME, organism-based; settings: in vivo, read-out: beta t1/2 (converted)
Method in brief: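 C57Bl/6 mice, n = 3 per cohort, dosed i.v. by tail vein at 3.05 μmol/kg or by oral gavage at 30.5 μmol/kg in 50% DMSO/saline. Serial serum samples were taken (i.v.: 5 min–8 h; p.o.: 10 min–8 h). Prodrug and sobetirome were quantified by LC-MS/MS. %F = (AUCp.o./AUCi.v.)·(dosei.v./dosep.o.)·100. t½ came from the log-concentration slope of the last five i.v. time points.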

[4] = Drug uptake in C57Bl/6 mouse brain at 1.5 umol/kg, ip after 1 hr by LC-MS/MS analysis; format: ADME, organism-based; settings: read-out: Drug uptake; method in brief: as §1
[5] = AUC (0 to t) in C57Bl/6 mouse heart at 1.5 umol/kg, ip by LC-MS/MS analysis; format: ADME, organism-based; settings: in vivo
Method in brief: (§2)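 Male C57Bl/6 mice (8–10 wk) given a single i.p. dose of 1.5 μmol/kg in 50% DMSO/saline. Three mice per time point were killed at 0.25, 0.5, 1, 2, 4 and 8 h. Brain, liver, heart and kidney were homogenized with d6-sobetirome internal standard and acetonitrile-extracted, as was serum. Sobetirome was quantified by negative-ESI LC-MS/MS on C18. AUC0→t was computed over 8 h.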

[6] = test system: Mus musculus; test: Oral bioavailability in C57Bl/6 mouse at 30.5 umol/kg administered via oral gavage by LC-MS/MS analysis; settings: in vivo
[7] = AUC (0 to t) in C57Bl/6 mouse liver at 1.5 umol/kg, ip by LC-MS/MS analysis; format: ADME, organism-based; settings: in vivo; method in brief: as §2
[8] = test system: Mus musculus; test: Upregulation of Hr expression levels in ip dosed mouse brain for 7 days measured after 2 hrs post last dose by […] green dye-based qPCR analysis; format: functional
Method in brief: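 Mice, n = 3 per dose, received six i.p. doses in 1:1 saline/DMSO. Brains were collected 2 h post-injection. RNA was extracted with Trizol and a column kit with DNase treatment, and cDNA was diluted two-fold. Hairless was measured by qPCR, normalized to GAPDH, by comparative CT. ED50 ± SEM came from a sigmoidal dose–response fit. Run in triplicate.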

[9] = Ratio of drug level in C57Bl/6 mouse brain to serum at 1.5 umol/kg, ip after 1 hr by LC-MS/MS analysis; format: ADME, organism-based
Method in brief: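 Male C57Bl/6 mice, 8–10 weeks old, given one i.p. dose of 1.5 μmol/kg in 50% DMSO/saline. Whole brain and blood taken 1 h later; serum obtained from blood clotted on ice ≥30 min and spun at 7,500 × g for 15 min. d6-sobetirome internal standard added, acetonitrile extraction, sobetirome quantified by negative-ESI LC-MS/MS. Mean of n = 3 mice, SEM.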

[10] = AUC (0 to t) in C57Bl/6 mouse brain at 1.5 umol/kg, ip by LC-MS/MS analysis; format: ADME, organism-based; settings: in vivo; method in brief: as §2
[11] = AUC (0 to t) in C57Bl/6 mouse serum at 1.5 umol/kg, ip by LC-MS/MS analysis; format: ADME, organism-based; settings: in vivo; method in brief: as §2
[12] = Ratio of AUC (0 to t) in C57Bl/6 mouse brain to serum at 1.5 umol/kg, ip by LC-MS/MS analysis; format: ADME, organism-based; settings: read-out: Ratio AUC; method in brief: as §2
[13] = AUC (0 to t) in C57Bl/6 mouse kidney at 1.5 umol/kg, ip by LC-MS/MS analysis; format: ADME, organism-based; settings: in vivo; method in brief: as §2
[14] = AUC (0 to t) in C57Bl/6 mouse serum assessed as sobetirome level at 1.5 umol/kg, ip by LC-MS/MS analysis; format: ADME, organism-based; settings: in vivo; method in brief: as §2
[15] = AUC (0 to t) in C57Bl/6 mouse brain assessed as sobetirome level at 1.5 umol/kg, ip by LC-MS/MS analysis; format: ADME, organism-based; settings: in vivo; method in brief: as §2
[16] = test system: Mus musculus; test: Total oral bioavailability in C57Bl/6 mouse assessed as sobetirome level at 30.5 umol/kg administered via oral gavage by LC-MS/MS analysis; settings: in vivo
[17] = AUC (0 to t) in C57Bl/6 mouse liver assessed as sobetirome level at 1.5 umol/kg, ip by LC-MS/MS analysis; format: ADME, organism-based; settings: in vivo; method in brief: as §2
[18] = AUC (0 to t) in C57Bl/6 mouse heart assessed as sobetirome level at 1.5 umol/kg, ip by LC-MS/MS analysis; format: ADME, organism-based; settings: in vivo; method in brief: as §2
[19] = AUC (0 to t) in C57Bl/6 mouse kidney assessed as sobetirome level at 1.5 umol/kg, ip by LC-MS/MS analysis; format: ADME, organism-based; settings: in vivo; method in brief: as §2

Ratio [1]	Activity [2] [ng/g]	SMILES	further results
0.21	6.33	CNCCOC(=O)COc1cc(C)c(Cc2ccc(O)c(C(C)C)c2)c(C)c1	–
0.23	0.48	Cc1cc(OCC(=O)OC(C)CNC(C)C)cc(C)c1Cc1ccc(O)c(C(C)C)c1 (configuration not stated)	–
0.23	5.12	CNCC(C)OC(=O)COc1cc(C)c(Cc2ccc(O)c(C(C)C)c2)c(C)c1 (configuration not stated)	–
0.19	8.12	Cc1cc(OCC(=O)O[C@H](C)CN)cc(C)c1Cc1ccc(O)c(C(C)C)c1	–
0.045	3.38	Cc1cc(OCC(=O)OC(CN)C(C)C)cc(C)c1Cc1ccc(O)c(C(C)C)c1 (configuration not stated)	–
1.22	0.4	Cc1cc(OCC(=O)OC(C)(C)CN)cc(C)c1Cc1ccc(O)c(C(C)C)c1	–
0.066	4.92	Cc1cc(OCC(=O)OCCN)cc(C)c1Cc1ccc(O)c(C(C)C)c1	–
0.2	5.23	Cc1cc(OCC(=O)OC(CN)C(F)(F)F)cc(C)c1Cc1ccc(O)c(C(C)C)c1 (configuration not stated)	–
–	–	Cc1cc(OCC(=O)NC[C@H](C)O)cc(C)c1Cc1ccc(O)c(C(C)C)c1	Drug metabolism [2]: Metabolite_Detected
0.13	5.14	Cc1cc(OCC(=O)OC2(C(F)(F)F)CNC2)cc(C)c1Cc1ccc(O)c(C(C)C)c1	–
0.41	4.26	CCC(CN)OC(=O)COc1cc(C)c(Cc2ccc(O)c(C(C)C)c2)c(C)c1 (configuration not stated)	–
–	–	Cc1cc(OCC(=O)O)cc(C)c1Cc1ccc(O)c(C(C)C)c1 [SOBETIROME]	half-life [3]: 7.12 h; concentration at 1 h [4]: 2.32 ng/g; AUCt [5]: 180.3 ng·h/g; F [6]: 92%; AUCt [7]: 2235 ng·h/g; Activity [8]: Dose-dependent effect; ED50 [8]: 1.8 µmol/kg; Kp at 1 h [9]: 0.037; AUCt [10]: 9.9 ng·h/g; AUCt [11]: 472.6 ng·h/g; Kp [12]: 0.02; AUCt [13]: 686.8 ng·h/g
0.33	4.46	Cc1cc(OCC(=O)OC(C)CCN)cc(C)c1Cc1ccc(O)c(C(C)C)c1 (configuration not stated)	–
0.024	1.79	CNCC(OC(=O)COc1cc(C)c(Cc2ccc(O)c(C(C)C)c2)c(C)c1)C(C)C (configuration not stated)	–
0.21	5.92	Cc1cc(OCC(=O)OC(C)CN)cc(C)c1Cc1ccc(O)c(C(C)C)c1 (configuration not stated)	–
0.47	8.26	Cc1cc(OCC(=O)O[C@@H](C)CN)cc(C)c1Cc1ccc(O)c(C(C)C)c1	half-life [3]: 6.96 h; AUCt [14]: 136.5 ng·h/g; F [6]: 36%; Activity [8]: Dose-dependent effect; ED50 [8]: 1 µmol/kg; AUCt [15]: 17.2 ng·h/g; F [16]: 56%; Kp [12]: 0.13; AUCt [17]: 1017 ng·h/g; AUCt [18]: 57.2 ng·h/g; AUCt [19]: 283.8 ng·h/g
